Series [1] relates to Human alphaherpesvirus 3. Kind of series: Antiviral activity against Varicella-zoster virus YS expressing thymidine kinase assessed as reduction of virus induced cytopathicity by cell based assay. It counts as functional, organism-based. Conditions: for pEC50: Human alphaherpesvirus 3, YS. A general note: Damage to the host cells serves as the signal in cytopathic effect assays.

For series [2], the system named is Human alphaherpesvirus 3. Kind of series: Antiviral activity against Varicella-zoster virus strain OKA expressing thymidine kinase assessed as reduction of virus induced cytopathicity by cell based assay. It counts as functional. Conditions: for pEC50: Human alphaherpesvirus 3, strain Oka vaccine. In a few lines:
(§1)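 Confluent cell monolayers infected with 100 CCID50 virus, or 20 PFU for plaque assays, then incubated with serial compound dilutions. Host cells listed for the non-HIV panel are HEL fibroblasts, Vero, HeLa, CRFK or MDCK. Cytopathicity is scored, or plaques counted for VZV, once infected untreated controls reach full CPE.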

The subject of series [3] is Human alphaherpesvirus 3. As to the kind of experiment: Antiviral activity against thymidine kinase-deficient Varicella-zoster virus 07/1 assessed as reduction of virus induced cytopathicity by cell based assay. Conditions: for pEC50: Human alphaherpesvirus 3, 07/1. The class given is functional, organism-based. In a few lines: as §1
Series [4] relates to Human alphaherpesvirus 3. Kind of series: Antiviral activity against thymidine kinase-deficient Varicella-zoster virus YS/R assessed as reduction of virus induced cytopathicity by cell based assay. The class given is functional, organism-based. Conditions: for pEC50: Human alphaherpesvirus 3, YS/R.
Series [5] relates to Human alphaherpesvirus 1. As to the kind of experiment: Antiviral activity against Herpes simplex virus 1 strain KOS assessed as reduction of virus induced cytopathicity by cell based assay. The class given is functional, organism-based. Conditions: for pEC50: Human alphaherpesvirus 1, KOS. In a few lines: as §1
The test system of the next series is Human alphaherpesvirus 2. As to the kind of experiment: Antiviral activity against Herpes simplex virus 2 strain G assessed as reduction of virus induced cytopathicity by cell based assay. It counts as functional, organism-based. Conditions: for pEC50: Human alphaherpesvirus 2, strain G. The procedure, abridged: as §1
Series [6] relates to Human alphaherpesvirus 1. As to the kind of experiment: Antiviral activity against thymidine kinase-deficient acyclovir-resistant Herpes simplex virus 1 strain KOS assessed as reduction of virus induced cytopathicity by cell based assay. It counts as functional, organism-based. Conditions: for pEC50: Human alphaherpesvirus 1, KOS. In a few lines:
as §1

Series [7] concerns Human betaherpesvirus 5. Kind of series: Antiviral activity against Human cytomegalovirus strain AD169 assessed as reduction of virus induced cytopathicity by cell based assay. It counts as functional, organism-based. Conditions: for pEC50: Human betaherpesvirus 5, AD169. The procedure, abridged: as §1
For series [8], the system named is Human betaherpesvirus 5. As to the kind of experiment: Antiviral activity against Human cytomegalovirus Davis assessed as reduction of virus induced cytopathicity by cell based assay. The class given is functional, organism-based. Conditions: for pEC50: Human betaherpesvirus 5, Davis. The procedure, abridged:
as §1

The next series deals with Vaccinia virus. As to the kind of experiment: Antiviral activity against Vaccinia virus Lederle assessed as reduction of virus induced cytopathicity by cell based assay. The class given is functional, organism-based. Conditions: Orthopoxvirus vaccinia. In a few lines:
as §1

The subject of series [9] is Vesicular stomatitis virus. Kind of series: Antiviral activity against Vesicular stomatitis virus assessed as reduction of virus induced cytopathicity by cell based assay. It counts as functional, organism-based. The procedure, abridged:
as §1

A further series has as its system Coxsackievirus B4. As to the kind of experiment: Antiviral activity against Coxsackievirus B4 assessed as reduction of virus induced cytopathicity by cell based assay. The class given is functional, organism-based. In a few lines:
(§2)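 Confluent cell monolayers in 96-well plates (HEL, Vero, HeLa, CRFK or MDCK; the cell type per virus is not specified) infected with 100 CCID50 virus or 20 PFU and incubated with serial compound dilutions. Cytopathicity scored once it was complete in untreated infected controls.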

Series [10] deals with Respiratory syncytial virus. As to the kind of experiment: Antiviral activity against Respiratory syncytial virus Long assessed as reduction of virus induced cytopathicity by cell based assay. The class given is functional, organism-based. In a few lines: as §2
The next series deals with Human respirovirus 3. As to the kind of experiment: Antiviral activity against Human parainfluenza virus 3 assessed as reduction of virus induced cytopathicity by cell based assay. The class given is functional, organism-based. The procedure, abridged:
as §2

The test system of series [11] is Mammalian orthoreovirus 1. As to the kind of experiment: Antiviral activity against Reovirus-1 assessed as reduction of virus induced cytopathicity by cell based assay. The class given is functional, organism-based. In a few lines: as §2
In the next series the test system is Sindbis virus. Kind of series: Antiviral activity against Sindbis virus assessed as reduction of virus induced cytopathicity by cell based assay. The class given is functional, organism-based. In a few lines: as §2
The next series has as its system Punta Toro virus. As to the kind of experiment: Antiviral activity against Punta Toro virus assessed as reduction of virus induced cytopathicity by cell based assay. The class given is functional, organism-based. The procedure, abridged: as §2
Series [12] in a line: Cytotoxicity against human HEL cells assessed as alteration of cell morphology after 3 days by microscopic analysis. The class given is cell-based. In a few lines: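 MCC taken as the lowest compound concentration producing microscopically detectable alteration of HEL fibroblast morphology.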
The subject of a further series is HEL. As to the kind of experiment: Cytotoxicity against human HEL cells after 3 days by coulter counter. The class given is cell-based. Conditions: 72 h. The procedure, abridged:
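HEL cells seeded at 5 × 10^3 cells/well and allowed to proliferate for 24 h, then exposed to a range of compound concentrations for 3 days at 37 °C. Cells counted with a Coulter counter.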

The subject of another series is L1210. As to the kind of experiment: Cytostatic activity against mouse L1210 cells. It counts as functional.
The next series concerns FM3A. Kind of series: Cytostatic activity against mouse FM3A cells. The class given is functional.
In another series the test system is CCRF-CEM. Kind of series: Cytostatic activity against human CEM cells. It counts as cell-based.

pEC50: −log10 of the molar value. Calls of active or inactive are those of the source. The calls are words filed in the database; no cut-off is given here.

As for `CC(CP(=O)(O)O)OCCn1cnc2c(N)nc(N)nc21` (stereo unspecified), the outcome in the series on Human alphaherpesvirus 3 [1], in the series on Human alphaherpesvirus 3 [2] (strain Oka vaccine), with Human alphaherpesvirus 3 [3], in the series with Human alphaherpesvirus 3 [4], in the series on Human alphaherpesvirus 1 [5] and in the series on Human alphaherpesvirus 2 was inactive. Further, the outcome (in the series with Human alphaherpesvirus 1 [6]; with Human betaherpesvirus 5 [7]; in the series with Human betaherpesvirus 5 [8]; in the series on Vaccinia virus; in series [9]; in the series on Coxsackievirus B4) was inactive. Further, the outcome (in [10]; in the series on Human respirovirus 3; in series [11]; with Sindbis virus; in the series with Punta Toro virus) was inactive.

Broadly, the pEC50 is −log10 of the EC50, conventionally taken in molar units. One may read the CC50 as the concentration that lowers cell viability or growth by half. Low readings indicate greater toxicity to the cells, high ones lower toxicity to the cells. `Nc1ncnc2c1ncn2CCOC(Cc1ccccc1)CP(=O)(O)O` (stereo unspecified): the pEC50 in the series with Human alphaherpesvirus 3 [1] is 5.54; in the series with Human alphaherpesvirus 3 [2], 5.54; in the series on Human alphaherpesvirus 3 [3] it was 5.33; in the series on Human alphaherpesvirus 3 [4] it was 5.60; in the series with Human alphaherpesvirus 1 [5], 4.28; with Human alphaherpesvirus 2 it was 4.07. Moreover, the pEC50 in the series with Human alphaherpesvirus 1 [6] was 4.28; with Human betaherpesvirus 5 [7] it was 4.23; with Human betaherpesvirus 5 [8], 4.17; in the series on Vaccinia virus, less than 3.58. Further, in series [12], the MCC at 72 h is greater than 265 µM. Besides, the CC50 is no less than 247 µM with HEL, 273 µM in the series on L1210, 90 µM with FM3A and 530 µM in the series on CCRF-CEM. The outcome (in [9]; in the series with Coxsackievirus B4; in [10]; with Human respirovirus 3; in [11]; in the series with Sindbis virus) was inactive. The result in the series on Punta Toro virus was inactive.

On to `CCC(CP(=O)(O)O)OCCn1cnc2c(N)ncnc21` (stereo unspecified), for which the pEC50 in the series on Human alphaherpesvirus 3 [1] is 4.38; in the series on Human alphaherpesvirus 3 [2], 4.72; in the series with Human alphaherpesvirus 3 [3], 4.66; with Human alphaherpesvirus 3 [4], 4.37; with Human alphaherpesvirus 1 [5], 3.62; in the series with Human alphaherpesvirus 2, 3.54. The pEC50 was 3.60 in the series with Human alphaherpesvirus 1 [6], 3.80 in the series on Human betaherpesvirus 5 [7], 3.61 in the series with Human betaherpesvirus 5 [8] and less than 3.50 with Vaccinia virus. Besides, the MCC at 72 h in [12] is greater than 317 µM. Also, the CC50 with HEL was greater than 317 µM; in the series on L1210, greater than 660 µM; with FM3A, 432 µM; in the series with CCRF-CEM, greater than 660 µM. Also, the outcome (in series [9]; with Coxsackievirus B4; in series [10]; with Human respirovirus 3; in series [11]; in the series on Sindbis virus) was inactive. Also, the result in the series with Punta Toro virus was inactive.

The values are drawn from ChEMBL document CHEMBL1806434, “Acyclic nucleoside phosphonates with a branched 2-(2-phosphonoethoxy)ethyl chain: efficient synthesis and antiviral activity” (Bioorg Med Chem, 2011).
